# 697 NFkB inh: inhibitors of PMA/ionomycin-induced NF-kB reporter, 697 cells, primary screen, B-cell NF-kB inhibitor project, cell-based, luminescence, uHTS; 697 B-cell NF-kB luciferase reporter, 16 h; inhibition, % at 4 µM; 0.33% of 330,000 active; AID 435022, 2010; in the data active = inhibition above about 35%
# HSF1 activator: HSF-1 activators, primary screen, NIH3T3-HGL cells, MG132 stress, luminescence, single point | NIH3T3-HGL HSF-1 luciferase reporter, 8 h; 100% = twice DMSO control signal | activation, % at 9 µM | 1.7% of 300,000 active | AID 504408, 2011;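 active = mean replicate activation of at least 50% with a set share of replicates each reaching 50%; inconclusive = only one of those two conditions met; inactive = mean below 50% and too few replicates reaching it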;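 note: 0% = median of the neutral control wells and 100% = twice that signal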
# Jurkat NFkB inh: inhibitors of induced NF-kB luciferase reporter, primary screen, TCR NF-kB activation inhibitor project, cell-based, luminescence, uHTS | Jurkat, PMA/ionomycin-induced NF-kB luciferase reporter | inhibition, % at 4 µM | 0.53% of 330,000 active; in the data active = inhibition above about 50%
# HSF1 inh: HSF1 inhibitors in luciferase reporter cells, primary screen, cell-based, NIH3T3, luminescence; activity change, negative = inhibition, % at 7.5 µM (by protocol); 0.77% of 300,000 active; NIH3T3-HGL HSE-luciferase, MG132-induced, luminescence 8 h; stronger effect = lower value;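 active = more than half of replicate wells show activity change below -50%, luminescence cut by over half; inconclusive = some wells, but at most half, below -50%; inactive = no replicate well below -50%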;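 note: luciferase reports HSF-1 transcriptional activity via heat shock element; 0% = median of DMSO wells and -100% = zero luminescence signal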
# T cruzi inh: inhibitors of intracellular T. cruzi growth, primary screen, luminescence, NIH3T3 host cells. T. cruzi beta-gal in NIH3T3, 90 h. inhibition, % (no concentration beside the values). 1.4% of 300,000 active. AID 1885, 2009;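 active = mean inhibition across valid replicates above about 55%, limit read from the data; inconclusive = mean below that limit but half or more replicates reach it; inactive = mean below it, under half of replicates reach it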;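 note: signal also drops with host cell toxicity which is not excluded here; 0% = plate median of DMSO wells and 100% = zero luminescence signal; higher percent means less beta-gal luminescence so fewer parasites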
#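 System: NIH/3T3 fibroblasts plus reporter T. cruzi. Medium: DMEM plus 2% FBS. Probe or stimulus: 5000 reporter trypomastigotes per well. Compound: single 50 nL compound addition per well in DMSO. Incubation: co-culture of at least 90 h after 3 h attachment. Detection: GalScreen β-gal luminescence, detergent lysis, 60 min. Evaluation: parasite load inhibition, %.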
# GPR7 antagonist: GPR7 receptor antagonists, primary screen, cell-based, fluorescence, single concentration. inhibition, % at 4.4 µM. GPR7-expressing cells, fluorescence antagonist assay. AID 1861, 2009. Neuropeptides B/W receptor type 1 (Homo sapiens), P48145. 1.1% of 290,000 active; in the data active = inhibition above about 16%, passing the limit was not always enough;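 note: cells stimulated with the agonist NPW; 0% = agonist with vehicle and 100% = vehicle without agonist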
# Target sequence (P48145 whole entry, looked up): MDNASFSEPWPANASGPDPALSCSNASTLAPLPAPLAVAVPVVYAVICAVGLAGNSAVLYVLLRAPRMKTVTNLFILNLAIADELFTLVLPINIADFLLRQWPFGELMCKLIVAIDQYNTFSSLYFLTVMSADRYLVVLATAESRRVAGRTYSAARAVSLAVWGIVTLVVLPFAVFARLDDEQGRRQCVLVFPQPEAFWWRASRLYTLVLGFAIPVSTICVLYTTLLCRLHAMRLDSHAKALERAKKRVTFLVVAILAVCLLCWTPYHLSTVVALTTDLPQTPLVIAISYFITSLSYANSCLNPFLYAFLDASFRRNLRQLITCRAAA
# The depositor's hits bear a star; u = inconclusive; x = not tested or not shown. An excerpt weighted towards active compounds, which were near 4.8% of everything screened.
SMILES,697 NFkB inh,HSF1 activator,Jurkat NFkB inh,HSF1 inh,T cruzi inh,GPR7 antagonist
CC(C)CC[n+]1ccn(-c2nc3ccccc3nc2[N-]S(=O)(=O)c2ccccc2)c1,3,-3,1,-3,-7,-13
O=S(=O)(c1cc(Cl)ccc1Cl)N1CC2CCCN2c2ccc(C(F)(F)F)cc21 (stereo not given),-10,70*,3,25,13,-20
Cc1ccc(OC(C)C(=O)N(C)c2ccccc2)c([N+](=O)[O-])n1 (stereo not given),2,x,-11,x,x,x
O=C(Cc1cccs1)N(c1ccc(F)cc1)C1(C(=O)NC2CCCCC2)CCCC1,-12,-18,-20,3,-3,-2
Cc1ccc2nc(N(CCCN(C)C)C(=O)c3ccc(S(=O)(=O)N4CCCCCC4)cc3)sc2c1,17,-60,-8,-46,60*,24
CC(C)CC(NC(=O)CCC(=O)OCC(=O)[C@@]1(O)CCC2[C@@H]3CCC4=CC(=O)C=C[C@]4(C)C3[C@@H](O)C[C@@]21C)C(=O)O (stereo not given in full),-9,-56,3,-53*,16,0
CC(=O)/C(=N/Nc1ccc(Br)cc1)N1CCCc2ccccc21,-9,57*,12,22,38,-3
COc1ccc(OC)c(N(CC(=O)NC2CCCC2)S(=O)(=O)c2ccc(OC)c(OC)c2)c1,11,-34,0,-14,1,6
Cc1nn(-c2ccccc2)c(C)c1/C=N/NC(=O)CSc1nnc(SCc2ccc(Cl)cc2)s1,-15,68*,-3,37,-2,-9
Cc1nc([N+](=O)[O-])c(Sc2nc3ccccc3[nH]2)n1Cc1ccccc1,-17,56*,13,46,29,1
OC1(c2ccc(F)cc2)CSC(=Nc2cccnc2)N1Cc1ccco1 (stereo not given),2,30,11,19,-12,-11
COc1ccc(NC(=O)C2CC(c3ccccc3O)=NO2)cc1OC (stereo not given),15,11,-5,-3,-6,-2
Cc1ccc(C(=O)/C=C/c2ccc(-c3ccc(C)cc3)o2)cc1,-39,56*,-2,27,30,-1
COc1ccccc1OCC(=O)Nc1ccc(S(=O)(=O)N2CCCC2)cc1,12,-70,8,-62*,3,6
Cc1ccc(OCC(=O)N/N=C2/SCC(=O)N2Cc2ccccc2)cc1,-11,29,-4,0,2,-4
COc1ccc(S(=O)(=O)Cc2ccc(C(=O)NCCCN(C)c3ccccc3)o2)cc1,5,60*,-4,27,-6,1
CCN(CC)C(=O)Cn1cc(C(=O)C2CC2)c2ccccc21,10,24,-6,7,-8,-11
CCOC(=O)C1=C(C)NC(=S)NC1c1ccc(-c2ccc(Cl)cc2)o1 (stereo not given),3,-3,15,-1,16,1
COc1ccc(C(=O)NCc2nnc(SCC(=O)N3CCC(C)CC3)o2)cc1OC,-16,-74,5,-67*,-3,-18
O=C(Cn1cc(C(F)(F)F)cc(Cl)c1=O)NCCc1ccccc1,19,6,4,1,10,-2
Cc1ccc2nc(SCc3ccc([N+](=O)[O-])cc3)[nH]c2c1,10,82*,1,67,34,-8
O=C(Cc1cccs1)NCCc1ccc(Cl)cc1,5,10,7,4,-6,-12
C(=N\C(/N=C/c1ccco1)c1ccco1)/c1ccco1,-38,81*,-8,54,-8,-12
CCC(C)(C)n1nnnc1C(c1ccc(OC)c(OC)c1)N1CCN(c2cccc(OC)c2)CC1 (stereo not given),-1,3,5,3,12,4
O=C1C(=O)N(Cc2ccccc2)C(=O)N1CCN1C(=O)c2ccccc2C1=O,-16,3,6,-8,-2,19*
SMILES,697 NFkB inh,HSF1 activator,Jurkat NFkB inh,HSF1 inh,T cruzi inh,GPR7 antagonist
COc1cccc(COC(=O)Nc2ccccc2F)c1,-116,74*,-118,45,5,6
O=C(Nc1cccc(-c2cn3cccnc3n2)c1)c1ccco1,14,10,-13,-1,68*,-6
COc1ccc(NC(=O)COc2ccc3c(c2)OCO3)cc1,0,-32,-13,-21,-11,1
O=C(c1ccc(Br)s1)N1CCN(c2ccccn2)CC1,3,30,-12,7,5,5
N#CC(C#N)=C1C(=O)N(CCN2CCOCC2)c2ccccc21,13,3,13,-6,-14,5
Cc1cccc(-c2noc(CCC(=O)NCCc3ccccc3)n2)c1,1,-4,-12,-4,-4,-3
O=C(O)C1C2CCC(O2)C1C(=O)Nc1ccc(F)cc1 (stereo not given),5,-4,-20,3,-3,-10
COc1ccccc1NC(=O)COC(=O)c1[nH]c(=O)[nH]c(=O)c1N,5,x,5,x,x,x
CCOc1ccccc1C(=O)NC(C)CCc1ccccc1 (stereo not given),4,-1,7,-1,4,x
COc1ccc(CNc2nc3ccccc3n2CCN2CCCCC2)c(OC)c1,-5,74*,8,31,26,10
CCC(C(=O)OCC(=O)Nc1ccc(F)cc1)c1ccccc1 (stereo not given),8,x,-17,x,x,x
Cc1cc(C)c(C#N)c(SCc2ccc([N+](=O)[O-])cc2)n1,3,53*,4,8,-8,5
O=C(Cc1cccs1)Nc1ccc(F)c(S(=O)(=O)N2CCOCC2)c1,10,x,-1,x,x,x
Cc1ccc(NC(=O)c2cccc(OCc3c(C)noc3C)c2)cc1,-24,9,-14,4,-6,10
COc1cc2sc(NC(=O)c3ccco3)nc2cc1Cl,-116,26,-65,12,-7,8
O=C(CSc1nnc(-c2cccs2)o1)N1CCc2ccccc21,3,23,-5,6,-10,-6
On1nnc2ccc3ccccc3c21,-2,-14,1,1,-5,-1
COc1ccc(C(=O)O/N=C(\N)c2ccccn2)cc1,-128,-78,37,-75*,-6,-4
COCc1cc(CN2CCCC(C(=O)Nc3cccc(-n4cnnn4)c3)C2)ccc1OC (stereo not given),0,-4,9,-2,70*,-8
CCN(CC)c1ccc2c(-c3ccc(S(=O)(=O)O)cc3S(=O)(=O)[O-])c3ccc(=[N+](CC)CC)cc-3oc2c1,25,-22,23,-18,1,70*
